Data taken from ChEMBL document CHEMBL1287760, “Optimization of purine-nitrile TbcatB inhibitors for use in vivo and evaluation of efficacy in murine models” (Bioorg Med Chem, 2010).
In brackets after ≈: the same amount, converted by molar mass. Activity calls are given as the source filed them. The calls are words filed in the database; no cut-off is given here.

What was measured:
[1] = Toxicity in human erythrocyte assessed as hemolysis at 10 uM after 5 hrs; type: cell-based; conditions: erythrocytes, read-out: Activity
Procedure, shortened: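 Human erythrocytes washed three times after spinning whole blood at 1000g for 5 min. Test compound at 10 µM final, 2% hematocrit. PBS negative control; 0.4% saponin dilution series as standard. After centrifugation, supernatant absorbance read at 414 nm and % hemolysis taken from the calibration curve. Triplicate.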

[2] = Half life in CD1 mouse liver microsomes by UPLC-MS analysis; type: ADME, Microsome; conditions: for half-life: CD1, mouse, liver microsomes
Procedure, shortened: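 CD-1 female mouse liver microsomes in 0.1 M potassium phosphate pH 7.4 with EDTA and NADPH-regenerating solutions, 37 °C, shaken. Samples at 0, 0.5, 1 and 2 h quenched with cold acetonitrile containing caffeine internal standard. UPLC–MS (SIR) read-out. Log peak-area ratio versus time gives slope; k = −2.303 × slope, t1/2 = 0.693/k.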

[3] = Half life in CD1 mouse plasma by UPLC-MS analysis; type: ADME, cell-free
Procedure, shortened: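 Half-life in mouse plasma measured at 37 °C.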

[4] = Aqueous solubility of compound in deionized water; type: physicochemical
Procedure, shortened: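 Aqueous solubility measured in deionized water.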

Trypanosoma brucei [5] = assay: Antitrypanosomal activity against Trypanosoma brucei after 48 hrs; type: functional, organism-based
[6] = Long term solid state stability of the compound at simulated tropical condition after 30 days; type: physicochemical; conditions: 720 h
[7] = Cmax in mouse plasma at 200 mg/kg, ip; type: ADME, organism-based; set-up: dose 200 mg/kg, route intraperitoneal
[8] = Cmax in mouse plasma at 200 mg/kg, po; type: ADME, organism-based; set-up: dose 200 mg/kg, route oral
Procedure, shortened: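 Female Balb/c mice given oral gavage suspensions (20% ethanol/40% propylene glycol/10% PEG 400/30% PBS pH 7.4), 0.1 ml per 20 g, at 50–1000 mg/kg. Retro-orbital blood (0.1 ml, EDTA) taken from a different mouse at 1, 2, 4 h, some also at 8, 12, 24 h, plus a 48 h cardiac bleed. Plasma precipitated with 3 parts cold acetonitrile; concentration by UV/HPLC.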

Mus musculus [9] = assay: Toxicity in mouse at 200 mg/kg, po qd for 10 days; type: organism-based; set-up: dose 200 mg/kg, route oral; conditions: in vivo, 240 h
Procedure, shortened: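 Five female Balb/c mice given 200 mg/kg daily by oral gavage for 10 days and monitored to day 30. One mouse sent for CBC, serum chemistry and necropsy on day 10 and another on day 30. Functional observational battery used.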

Mus musculus [10] = assay: Toxicity in mouse assessed as decreased movement at 2 to 8 mg/kg, iv measured immediately after dosing; type: organism-based; set-up: dose 2-8 mg/kg, route intravenous; conditions: in vivo
Procedure, shortened: (§1)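 Female Balb/c mice dosed by lateral tail-vein injection of solubilized compound at 2, 4 and 8 mg/kg (0.4–1.6 mg/ml solutions, 0.1 ml per 20 g). Observed by a modified Irwin functional observational battery (gait, alertness, respiration, piloerection, vasodilation, vocalization).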

Mus musculus [11] = assay: Toxicity in mouse assessed as transient darkening of the eyes at 2 to 8 mg/kg, iv measured immediately after dosing; type: organism-based; set-up: dose 2-8 mg/kg, route intravenous; conditions: in vivo; procedure, shortened: as §1
Mus musculus [12] = assay: Toxicity in mouse assessed as decreased movement at 2 to 8 mg/kg, iv measured after 30 seconds; type: organism-based; set-up: dose 2-8 mg/kg, route intravenous; conditions: in vivo, 0.5 min; procedure, shortened: as §1
Mus musculus [13] = assay: Toxicity in mouse assessed as transient darkening of the eyes at 2 to 8 mg/kg, iv measured after 30 seconds; type: organism-based; set-up: dose 2-8 mg/kg, route intravenous; conditions: in vivo, 0.5 min; procedure, shortened: as §1
[14] = Ratio of plasma concentration mouse at 200 mg/kg, po to EC50 for Trypanosoma brucei; type: ADME, organism-based; set-up: dose 200 mg/kg, route oral; conditions: in vivo
[15] = Ratio of plasma concentration mouse at 200 mg/kg, po to EC90 for Trypanosoma brucei; type: ADME, organism-based; set-up: dose 200 mg/kg, route oral; conditions: in vivo
[16] = Toxicity in po dosed mouse assessed as maximum tolerated dosage; type: organism-based; conditions: in vivo
Procedure, shortened: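 Female balb/c mice, 10–12 weeks, housed individually. Oral gavage in a four-stage escalation: vehicle, then 50, 100 and 200 mg/kg. Some groups went on to 400 and 1000 mg/kg. Dose volume 0.1 ml per 20 g. Twelve mice per compound. A modified Irwin FOB was run for 15 min after each dose and at 1–48 h (gait, alertness, respiration, piloerection, vasodilation, vocalization). Necropsy, CBC and serum chemistry were done at 48 h.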

Trypanosoma brucei [17] = assay: Antitrypanosomal activity against Trypanosoma brucei 221 infected in BALB/c mouse assessed as decrease of parasitemia at 200 mg/kg, po qd for 5 days measured on day 4; type: functional, organism-based; set-up: dose 200 mg/kg
Procedure, shortened: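 Female Balb/C mice (10–12 weeks) infected ip on day 0 with ~800 T.b. brucei strain 221 (0.1 ml of 8 × 10³ parasites/ml in unsupplemented HMI-9; parasites grown to 10⁷/ml in supplemented HMI-9). Randomized to oral gavage of 200 mg/kg suspension or vehicle (20% ethanol/40% propylene glycol/10% PEG 400/30% PBS pH 7.4) on days 0–4. Parasitemia counted by hemocytometer in saphenous blood every third day from day 4.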

Trypanosoma brucei [18] = assay: Antitrypanosomal activity against Trypanosoma brucei 221 infected in BALB/c mouse assessed as decrease of parasitemia at 200 mg/kg, po qd for 5 days measured on day 6; type: functional, organism-based; set-up: dose 200 mg/kg
Trypanosoma brucei [19] = assay: Antitrypanosomal activity against Trypanosoma brucei 221 infected in BALB/c mouse assessed as increase of mouse survival days at 200 mg/kg, po qd for 5 days relative to control; type: functional
Procedure, shortened: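 Female Balb/C mice (10–12 weeks) infected on day 0 by IP injection of ~800 T.b. brucei 221 parasites (cultured in HMI-9 with 10% FBS and 10% Serum Plus, diluted to 8 × 10³ parasites/ml, 0.1 ml). Oral gavage of 200 mg/kg on days 0–4 in 20% ethanol/40% propylene glycol/10% PEG 400/30% PBS pH 7.4; vehicle controls. Mice were randomly assigned to groups. Parasitemia was counted by hemocytometer every third day from day 4. Survival days were recorded.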

[20] = Therapeutic index, ratio of EC50 for human cells to EC50 for Trypanosoma brucei; conditions: human cells versus Trypanosoma brucei, read-out: Ratio EC50
Procedure, shortened: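 Index = EC50 against the most sensitive mammalian line (HEK 293, Hep G2, BJ, Raji) divided by EC50 against T.b. brucei.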

[21] = Cmax in mouse brain at 200 mg/kg, po
[22] = Drug level in mouse brain at 200 mg/kg, po after 24 hrs; conditions: read-out: Drug uptake
[23] = Cmax in mouse plasma at 50 to 1000 mg/kg, po after 1 to 4 hrs
[24] = Ratio of drug level in brain to plasma in mouse at 200 mg/kg, po after 24 hrs
[25] = test system: Trypanosoma brucei rhodesiense; assay: Antitrypanosomal activity against Trypanosoma brucei rhodesiense STIB900 infected in NMRI mouse assessed as increase of mouse survival time at 50 to 200 mg/kg, po qd
HEK293 = assay: Cytotoxicity against human HEK293 cells after 72 hrs by alamar blue assay; type: cell-based; conditions: hek293, 72 h
HepG2 = assay: Cytotoxicity against human HepG2 cells after 72 hrs by alamar blue assay; type: cell-based; conditions: hepg2, 72 h
BJ = assay: Cytotoxicity against human BJ cells after 72 hrs by alamar blue assay; type: cell-based
Raji = assay: Cytotoxicity against human Raji cells after 72 hrs by alamar blue assay; type: cell-based
[26] = Chemical stability in dimethyl sulfoxide at pH 3 after 14 days; type: physicochemical; conditions: buffer, pH 3, 336 h
Procedure, shortened: (§2)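 DMSO stability followed over 14 days for non-metabolic degradation.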

[27] = Chemical stability in dimethyl sulfoxide at pH 5 after 14 days; type: physicochemical; conditions: buffer, pH 5, 336 h; procedure, shortened: as §2
[28] = Chemical stability in dimethyl sulfoxide at pH 7.4 after 14 days; type: physicochemical; conditions: buffer, pH 7.4, 336 h; procedure, shortened: as §2
[29] = Chemical stability in phosphate buffered saline at pH 3 after 14 days; type: physicochemical; conditions: buffer, pH 3, 336 h
Procedure, shortened: (§3)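 Stability in PBS (pH 3, 5 and 7.4) followed over 14 days for non-metabolic degradation.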

[30] = Chemical stability in phosphate buffered saline at pH 5 after 14 days; type: physicochemical; conditions: buffer, pH 5, 336 h; procedure, shortened: as §3
[31] = Chemical stability in phosphate buffered saline at pH 7.4 after 14 days; type: physicochemical; conditions: buffer, pH 7.4, 336 h; procedure, shortened: as §3
[32] = Permeability of the compound assessed as ratio of compound in acceptor chamber to amount of compound in donor chamber at pH 3 by PAMPA assay; type: ADME
[33] = Permeability of the compound assessed as ratio of compound in acceptor chamber to amount of compound in donor chamber at pH 5 by PAMPA assay; type: ADME
[34] = Permeability of the compound assessed as ratio of compound in acceptor chamber to amount of compound in donor chamber at pH 7.4 by PAMPA assay; type: ADME
Mus musculus [35] = assay: Stability of the compound in po dosed mouse blood assessed as 3-(2-cyano-6-(3,4-dichlorobenzylamino)-9H-purin-9-yl)propanoic acid level; type: ADME, organism-based; conditions: in vivo
Procedure, shortened: (§4)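 Oral gavage of compound suspensions to female Balb/c mice; blood sampled retro-orbitally at 1, 2 and 4 h (one sample per mouse) and by cardiac puncture at 48 h. Parent compound and metabolites measured by UPLC–MS; metabolite identity assigned by MS/MS against a synthesized standard.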

Mus musculus [36] = assay: Stability of the compound in po dosed mouse blood assessed as 3-(2-cyano-6-(3,4-dichlorobenzylamino)-9H-purin-9-yl)propanoic acid level after 1 hr; type: ADME, organism-based; conditions: in vivo; procedure, shortened: as §4
Mus musculus [37] = assay: Stability of the compound in po dosed mouse blood assessed as 3-(2-cyano-6-(3,4-dichlorobenzylamino)-9H-purin-9-yl)propanoic acid level after 4 hrs; type: ADME, organism-based; conditions: in vivo; procedure, shortened: as §4
Mus musculus [38] = assay: Stability of the compound in po dosed mouse blood; type: ADME, organism-based; conditions: in vivo; procedure, shortened: as §4
[39] = Inhibition of Trypanosoma brucei cathepsin B expressed in Pichia pastoris

Row | SMILES | hemolysis at 5 h, 10 µM [1] [%] | half-life [3] [h] | solubility [4] [µM] | EC50 (Trypanosoma brucei [5]) [µM] | selectivity ratio [20] | Activity (HEK293) | Activity (HepG2) | Activity (BJ) | Activity (Raji) | Stability [26] | Stability [27] | Stability [28] | Stability [29] | Stability [30] | Stability [31] | half-life [2] [h] | Ratio [32] | Ratio [34] | Stability (Mus musculus [38]) | other results
1 | N#Cc1nc(NCc2ccc(Cl)c(Cl)c2)c2ncn(CCCC(F)(F)F)c2n1 | 0.4 | 177 | 0.3 (≈ 0.129 µg/mL) | 0.53 | > 20 |  |  |  |  |  |  |  |  |  |  |  |  |  |  | t1/2 ([2]; mouse, microsomes): Stable; Stability [6]: Stable; Tmax [7]: 4 h; Tmax [8]: 24 h; Activity (Mus musculus [9]): Non-toxic; Activity (Mus musculus [10]): Non-toxic; Activity (Mus musculus [11]): Non-toxic; Activity (Mus musculus [12]): Non-toxic; Activity (Mus musculus [13]): Non-toxic; Ratio [14]: 20; Ratio [15]: 10; MTD [16]: 1000 mg/kg; Activity (Trypanosoma brucei [17]): inactive; Activity (Trypanosoma brucei [18]): inactive; Survival (Trypanosoma brucei [19]): 9.6 days; Tmax [21]: 4 h; concentration at 24 h [22]: 20 µM; Cmax [23]: 6 µM; Kp at 24 h [24]: 2; Activity [25]: inactive
2 | N#Cc1nc(NCc2ccc(Cl)c(Cl)c2)c2ncn(CCCO)c2n1 | 0.7 | 5.1 | 10.4 (≈ 3.92 µg/mL) | 1.4 | > 20 | Non-toxic | Non-toxic | Non-toxic | Non-toxic | Stable | Stable | Stable | Stable | Stable | Stable | 0.6 | 1500 | 1300 |  | Ratio [33]: 960; Stability (Mus musculus [35]): > 50 µM; Stability (Mus musculus [36]): Unstable; Stability (Mus musculus [37]): Unstable
3 | COCCCn1cnc2c(NCc3ccc(Cl)c(Cl)c3)nc(C#N)nc21 | 0.7 | 40.9 | 4.2 (≈ 1.64 µg/mL) | 2.4 | > 10 |  |  |  |  |  |  |  |  |  |  | 0.53 | 1800 | 1770 | Unstable | 
4 | N#Cc1nc(NCc2ccc(Cl)c(Cl)c2)c2ncn(CCC(=O)O)c2n1 |  |  |  | > 25 |  |  |  |  |  |  |  |  |  |  |  |  |  |  |  | IC50 [39]: 2.6 µM
5 | Cc1cccc(C)c1-c1cccc(CNc2nc(C#N)nc3c2ncn3CCCO)c1 | 1.1 | 25.7 | 1 (≈ 0.412 µg/mL) | 0.27 | > 20 | Non-toxic | Non-toxic | Non-toxic | Non-toxic | Stable | Stable | Stable | Stable | Stable | Stable | 0.43 |  |  | Unstable | 
6 | CCCCn1cnc2c(NCc3ccc(Cl)c(Cl)c3)nc(C#N)nc21 | 0.9 | 247 | 0.7 (≈ 0.263 µg/mL) | 0.5 | > 20 |  |  |  |  |  |  |  |  |  |  | 0.74 |  |  |  | 
